# Experiments:
# [1] = Binding affinity to human CD4 signal peptide expressed in CHO cells assessed as down-modulation of YFP-fused CD4 expression after 24 hrs by flow cytometric analysis; assay type: cell-based
# How it was run: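 CHO cells stably expressing human CD4 fused C-terminally to YFP, treated 24 h at 37 °C with 1:5 serial dilutions. Washed, fixed in 1% formaldehyde, flow cytometry with 488 nm excitation and YFP in FL-1. YFP median fluorescence as % of untreated cells after subtracting non-transfected background. IC50 = 50% decrease; mean ± SD, n ≥ 3.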
# [2] = tested on: Human immunodeficiency virus 1; experiment: Antiviral activity against CXCR4 using HIV-1 NL4.3 infected in human MT4 cells assessed as reduction of viral replication preincubated for 15 mins with cells followed by viral infection measured after 4 days by MTS/PES method; assay type: functional, organism-based; details: Human immunodeficiency virus 1, NL4.3, MT4
# How it was run: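 MT-4 T cells at 3.75×10⁵ cells/mL in RPMI 1640 with 10% FBS and 2 mM L-glutamine, exposed to compounds for 15 min, then infected with HIV-1 NL4.3 (30 pg/well) at 37 °C. After 4 days, viability by MTS/PES absorbance at 490 and 700 nm, used to derive IC50 for viral replication. Mean ± SD, n = 2 or 3.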
# [3] = tested on: MT4; experiment: Cytotoxicity against human MT4 cells after 48 hrs by MTS/PES method; assay type: cell-based; details: mt4, 48 h
# How it was run: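 MT-4 cells at 10⁴ per well in DMEM with 10% FBS and 10 mM HEPES, incubated with compounds 48 h at 37 °C. Viability by MTS/PES; CC50 taken as the concentration reducing viability by 50%.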
# [4] = tested on: CHO; experiment: Binding affinity to human CD4 signal peptide expressed in CHO cells assessed as down-modulation of YFP-fused CD4 expression at 50 uM after 24 hrs by flow cytometric analysis; assay type: cell-based
# How it was run: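 Stably CD4-YFP-expressing CHO cells, 24 h at 37 °C, 50 μM as the highest concentration tested. Washed, fixed in 1% formaldehyde, YFP read by flow cytometry (488 nm, FL-1). Median fluorescence versus untreated cells, background of non-transfected cells subtracted. Given as % CD4 down-modulation at 50 μM.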
SMILES,IC50 [1] [µM],pIC50 [1],IC50 [2] [µM],CC50 [3] [µM],Activity [4] [%]
C=C1CN(S(=O)(=O)c2ccc(C)cc2)CCCN(Cc2ccccc2)CCCN(S(=O)(=O)c2ccc(OC(F)(F)F)cc2)C1.Cl,1.2,5.92,3.26,> 150,–
C=C1CN(S(=O)(=O)c2ccc(C)cc2)CCCN(Cc2ccccc2)CCCN(S(=O)(=O)c2ccccc2N)C1.Cl,2.12,5.66,6.93,70.3,–
C=C1CN(S(=O)(=O)c2ccccc2)CCCN(Cc2ccccc2)CCCN(S(=O)(=O)c2ccc(C)cc2)C1.Cl,1.46,5.84,> 50,> 150,–
C=C1CN(S(=O)(=O)c2ccc(C)cc2)CCCN(Cc2ccccc2)CCCN(S(=O)(=O)c2ccc(O)cc2)C1.Cl,3.58,5.45,2.84,13.6,–
C=C1CN(C(=O)c2ccc(OC)cc2)CCCN(Cc2ccccc2)CCCN(S(=O)(=O)c2ccc(C)cc2)C1,4.22,–,3.86,23.6,–
C=C1CN(S(=O)(=O)c2ccc(C)cc2)CCCN(Cc2ccccc2)CCCN(S(=O)(=O)N(C)C)C1,1.58,–,12.8,> 150,–
C=C1CN(S(=O)(=O)c2ccc(C)cc2)CCCN(CC2CCCCC2)CCCN(S(=O)(=O)c2ccc(O)cc2)C1,1.14,–,–,> 150,–
C=C1CN(S(=O)(=O)c2ccc(C)cc2)CCCN(Cc2ccccc2)CCCN(S(=O)(=O)c2ccc(OC)cc2OC)C1.Cl,1.35,5.87,7,> 150,–
C=C1CN(S(=O)(=O)c2ccc(C)cc2)CCCN(Cc2ccccc2)CCCN(S(=O)(=O)c2ccc(OC(=S)N(C)C)cc2)C1.Cl,6.28,5.2,> 50,106,–
C=C1CN(C(=O)c2ccc(N)cc2)CCCN(Cc2ccccc2)CCCN(S(=O)(=O)c2ccc(C)cc2)C1,> 50,–,> 10,13.7,–
C=C1CN(S(=O)(=O)c2ccc(C)cc2)CCCN(CC2CCCCC2)CCCN(S(=O)(=O)c2ccc(OCCCC)cc2)C1,1.1,–,1.95,13.2,–
C=C1CN(C(=O)c2ccc(C)cc2)CCCN(Cc2ccccc2)CCCN(S(=O)(=O)c2ccc(C)cc2)C1,3.78,–,3.95,19.9,–
C=C1CN(S(=O)(=O)c2ccc(C)cc2)CCCN(Cc2ccccc2)CCCN(S(=O)(=O)c2ccc(N)cc2)C1.Cl,2.42,5.62,7.72,63.4,–
C=C1CNCCCN(Cc2ccccc2)CCCN(S(=O)(=O)c2ccc(C)cc2)C1,> 50,–,–,> 150,20
C=C1CN(S(=O)(=O)c2ccc(C)cc2)CCCN(CC2CCCCC2)CCCN(S(=O)(=O)c2ccc(OCCCN)cc2)C1,> 50,–,–,11.6,–
C=C1CN(S(=O)(=O)c2ccc(C)cc2)CCCN(Cc2ccccc2)CCCN(S(=O)(=O)c2cccc([N+](=O)[O-])c2)C1.Cl,2.02,5.69,> 50,> 150,–
C=C1CN(C(=O)c2ccc([N+](=O)[O-])cc2)CCCN(Cc2ccccc2)CCCN(S(=O)(=O)c2ccc(C)cc2)C1,> 50,–,> 50,> 150,39
C=C1CN(S(=O)(=O)c2ccc(C)cc2)CCCN(Cc2ccccc2)CCCN(S(=O)(=O)c2ccn(C)c2)C1.Cl,3.17,5.5,> 50,> 150,–
C=C1CN(S(=O)(=O)c2ccc(C)cc2)CCCN(Cc2ccccc2)CCCN(S(=O)(=O)c2ccc(C)cc2)C1,–,6.4,–,–,–
C=C1CN(S(=O)(=O)c2ccc(C)cc2)CCCN(Cc2ccccc2)CCCN(S(=O)(=O)c2ccc([N+](=O)[O-])cc2)C1.Cl,5.25,5.28,35.9,> 150,–
C=C1CN(C(=O)c2ccccc2)CCCN(Cc2ccccc2)CCCN(S(=O)(=O)c2ccc(C)cc2)C1,7.32,–,> 10,15.8,–

# Further lines, with some results ahead:
IC50 [1] [µM],pIC50 [1],SMILES,IC50 [2] [µM],CC50 [3] [µM],Activity [4] [%]
0.19,–,C=C1CN(S(=O)(=O)c2ccc(C)cc2)CCCN(CC2CCCCC2)CCCN(S(=O)(=O)c2ccc(OCC)cc2)C1,0.62,19.6,–
0.17,6.77,C=C1CN(S(=O)(=O)c2ccc(C)cc2)CCCN(Cc2ccccc2)CCCN(S(=O)(=O)c2ccc(N(C)C)cc2)C1.Cl,0.62,> 150,–
0.79,6.1,C=C1CN(S(=O)(=O)c2ccc(C)cc2)CCCN(Cc2ccccc2)CCCN(S(=O)(=O)c2cccc(N(C)C)c2)C1.Cl,> 50,> 150,–
0.55,6.26,C=C1CN(S(=O)(=O)c2ccc(C)cc2)CCCN(Cc2ccccc2)CCCN(S(=O)(=O)c2ccc3ccccc3c2)C1.Cl,1.35,> 150,–
0.7,6.15,C=C1CN(S(=O)(=O)c2ccc(C)cc2)CCCN(Cc2ccccc2)CCCN(S(=O)(=O)c2ccccc2[N+](=O)[O-])C1.Cl,27.7,> 150,–
0.063,–,C=C1CN(S(=O)(=O)c2ccc(C)cc2)CCCN(CC2CCCCC2)CCCN(S(=O)(=O)c2ccc(N(C)C)cc2)C1,0.18,44,–
0.29,6.54,C=C1CN(S(=O)(=O)c2ccc(C)cc2)CCCN(Cc2ccccc2)CCCN(S(=O)(=O)c2ccc(OC)cc2)C1.Cl,0.55,> 150,–
0.23,6.64,C=C1CN(S(=O)(=O)c2ccc(C)cc2)CCCN(Cc2ccccc2)CCCN(S(=O)(=O)c2ccc(SC)cc2)C1.Cl,1.44,> 150,–
0.75,–,C=C1CN(S(=O)(=O)c2ccc(C)cc2)CCCN(CC2CCCCC2)CCCN(S(=O)(=O)c2ccc(OCCCN3C(=O)c4ccccc4C3=O)cc2)C1,–,32.2,–
0.46,6.34,C#CCOc1ccc(S(=O)(=O)N2CCCN(Cc3ccccc3)CCCN(S(=O)(=O)c3ccc(C)cc3)CC(=C)C2)cc1.Cl,0.55,> 150,–
0.13,–,C=C1CN(S(=O)(=O)c2ccc(C)cc2)CCCN(CC2CCCCC2)CCCN(S(=O)(=O)c2ccc(N3CCOCC3)cc2)C1,0.36,> 150,–
0.15,–,C=C1CN(S(=O)(=O)c2ccc(C)cc2)CCCN(CC2CCCCC2)CCCN(S(=O)(=O)c2ccc(OC)cc2)C1,0.49,99,–
1.06,5.97,C=C1CN(S(=O)(=O)c2ccc(C)cc2)CCCN(Cc2ccccc2)CCCN(S(=O)(=O)c2ccc3c(c2)OCO3)C1.Cl,14.2,> 150,–
0.31,6.51,C=C1CN(S(=O)(=O)c2ccc(C)cc2)CCCN(Cc2ccccc2)CCCN(S(=O)(=O)c2ccc(OC)c(OC)c2)C1.Cl,0.86,> 150,–
0.18,–,C=C1CN(S(=O)(=O)c2ccc(C)cc2)CCCN(CC2CCCCC2)CCCN(S(=O)(=O)c2ccc(-n3cccc3)cc2)C1,1.25,48,–
1.02,5.99,C=C1CN(S(=O)(=O)c2ccc(C)cc2)CCCN(Cc2ccccc2)CCCN(S(=O)(=O)c2cccc(N)c2)C1.Cl,6.22,> 150,–
0.92,6.04,C=C1CN(S(=O)(=O)c2ccc(C)cc2)CCCN(Cc2ccccc2)CCCN(S(=O)(=O)c2ccc(F)cc2)C1.Cl,4.66,> 150,–
1.08,5.97,C=C1CN(S(=O)(=O)c2ccc(C)cc2)CCCN(Cc2ccccc2)CCCN(S(=O)(=O)N2CCOCC2)C1.Cl,8.99,> 150,–
1,–,C=C1CN(S(=O)(=O)c2ccc(C)cc2)CCCN(CC2CCCCC2)CCCN(S(=O)(=O)c2ccc(N)cc2)C1,> 10,10.6,–

# Reference: ChEMBL document CHEMBL3792300, “Tuning Side Arm Electronics in Unsymmetrical Cyclotriazadisulfonamide (CADA) Endoplasmic Reticulum (ER) Translocation Inhibitors to Improve their Human Cluster of Differentiation 4 (CD4) Receptor Down-Modulating Potencies” (J Med Chem, 2016)
